Reference: PMC3748591 (Bioorganic & medicinal chemistry, 2011)

Columns and labels:
Human SphK1 = Human SphK1 (Homo sapiens, UniProt Q9NYA1); assay: Sphingosine kinase assay, in vitro inhibition of SphK1; format: biochemical; details: initial screen at 100 μM inhibitor
mouse SphK2 = biological target: T1, mouse SphK2 (Mus musculus, UniProt Q9JIA7); assay: Sphingosine kinase assay, in vitro inhibition of SphK2; format: biochemical; details: initial screen at 100 μM inhibitor
T1 sequence (Q9JIA7 1-617): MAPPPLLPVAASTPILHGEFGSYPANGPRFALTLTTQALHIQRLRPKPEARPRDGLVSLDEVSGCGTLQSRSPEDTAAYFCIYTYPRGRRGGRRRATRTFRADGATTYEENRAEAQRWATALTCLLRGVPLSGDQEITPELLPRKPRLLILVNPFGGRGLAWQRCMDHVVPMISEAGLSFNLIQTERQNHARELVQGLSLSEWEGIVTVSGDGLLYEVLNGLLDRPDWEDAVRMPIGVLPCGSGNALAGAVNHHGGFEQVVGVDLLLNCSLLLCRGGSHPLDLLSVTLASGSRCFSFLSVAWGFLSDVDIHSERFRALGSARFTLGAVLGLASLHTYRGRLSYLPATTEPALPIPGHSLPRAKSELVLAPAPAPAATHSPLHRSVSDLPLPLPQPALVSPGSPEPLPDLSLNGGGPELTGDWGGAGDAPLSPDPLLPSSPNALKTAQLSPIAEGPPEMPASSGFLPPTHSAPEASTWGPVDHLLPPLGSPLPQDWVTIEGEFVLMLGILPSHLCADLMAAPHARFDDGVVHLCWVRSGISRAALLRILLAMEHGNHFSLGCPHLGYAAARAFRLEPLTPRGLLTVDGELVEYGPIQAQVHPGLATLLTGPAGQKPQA

SphK2 = biological target: T2, SphK2 (Homo sapiens, UniProt Q9NRA0); assay: FTY720 phosphorylation in intact U937 cells; format: cell-based; details: U937 cells exposed to FTY720 and 10 μM inhibitor, 2 h; cell pellet, LC/MS
T2 sequence (Q9NRA0 1-654): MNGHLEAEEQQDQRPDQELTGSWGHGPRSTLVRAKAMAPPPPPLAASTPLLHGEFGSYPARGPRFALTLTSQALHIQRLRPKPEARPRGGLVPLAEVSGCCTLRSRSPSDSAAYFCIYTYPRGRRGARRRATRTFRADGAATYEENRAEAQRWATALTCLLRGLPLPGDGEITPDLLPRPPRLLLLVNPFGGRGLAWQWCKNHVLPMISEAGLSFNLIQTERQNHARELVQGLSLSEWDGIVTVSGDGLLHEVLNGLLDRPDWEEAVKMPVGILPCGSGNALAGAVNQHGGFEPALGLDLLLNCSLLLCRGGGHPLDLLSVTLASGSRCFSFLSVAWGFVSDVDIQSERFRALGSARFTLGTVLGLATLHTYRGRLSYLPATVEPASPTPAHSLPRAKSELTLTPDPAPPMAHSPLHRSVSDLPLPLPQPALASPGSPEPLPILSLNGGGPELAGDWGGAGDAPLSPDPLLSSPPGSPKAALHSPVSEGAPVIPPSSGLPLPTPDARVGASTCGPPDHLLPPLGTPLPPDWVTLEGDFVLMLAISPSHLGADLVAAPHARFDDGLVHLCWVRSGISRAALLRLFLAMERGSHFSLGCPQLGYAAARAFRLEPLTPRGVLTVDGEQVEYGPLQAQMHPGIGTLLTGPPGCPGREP
Procedure, shortened: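 Cultured U937 cells were given exogenous FTY720 plus 10 μM test compound for 2 h, then pelleted by centrifugation. Pellet FTY720 and FTY720-P were measured by LC/ESI-MS/MS: C18 reverse phase, water/methanol/formic acid gradient, 1 mL/min. MRM was 308.4→255.1 and 388.4→255.1, with C17S1P and C17-sphingosine as internal standards, quantified by peak area. Results are moles per million cells, means ± SD of three independent experiments, unpaired two-tailed t-test.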

U937 cells = assay: S1P levels in U937 cells; format: cell-based, human; details: LC/MS, data not shown
[1] = system: Akt and ERK phosphorylation; assay: Akt/ERK phosphorylation in U937 cells; format: cell-based, human; details: different concentrations, 16 h (legend: 24 h), Western blot
Procedure, shortened: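 U937 cells pretreated with test compound at a range of concentrations for 24 h (legend; the methods say times "usually 2 h"). Cells were washed in PBS, Dounce-lysed, and equal protein run on 10% SDS–PAGE, then transferred to nitrocellulose. Blots were blocked in 5% milk/TBS pH 7.4 with 0.1% Tween 20, probed 1 h with anti-ERK, p-ERK, Akt, p-Akt and β-actin (1:1000), then HRP anti-IgG (1:2000), with chemiluminescent detection. PD098059 (10 μM) served as ERK positive control.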

Chain of Human SphK1 (Q9NYA1 whole entry): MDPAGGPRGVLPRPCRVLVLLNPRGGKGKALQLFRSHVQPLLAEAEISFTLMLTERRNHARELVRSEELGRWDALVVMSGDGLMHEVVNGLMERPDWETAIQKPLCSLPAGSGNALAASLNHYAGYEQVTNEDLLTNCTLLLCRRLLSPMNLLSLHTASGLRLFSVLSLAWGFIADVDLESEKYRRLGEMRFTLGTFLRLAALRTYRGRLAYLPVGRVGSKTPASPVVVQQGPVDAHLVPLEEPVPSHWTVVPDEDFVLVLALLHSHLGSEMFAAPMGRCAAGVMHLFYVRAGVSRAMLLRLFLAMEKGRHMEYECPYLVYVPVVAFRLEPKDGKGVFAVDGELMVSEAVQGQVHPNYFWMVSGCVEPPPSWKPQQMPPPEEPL

Structure (SMILES)	inhibition of SphK1, result in words (Human SphK1)	inhibition of SphK2, result in words (mouse SphK2)	accumulation of FTY720 in cells (SphK2)	production of FTY720-P (SphK2)	S1P levels (U937 cells)	Akt phosphorylation [1]	ERK phosphorylation [1]
CCCCCCCCc1ccc(C2CCC(=CCO)CC2)cc1 (centres unmarked) [Compound 6, 2-(4-(4-Octylphenyl)cyclohexylidene)ethanol]	inactive against SphK1	did not cross the 50% threshold					
CCCCCCCCc1ccc([C@H]2CC[C@H]([N+](C)(C)C)CC2)cc1.[I-] [trans-12a, (1r,4r)-N,N,N-trimethyl-4-(4-octylphenyl)cyclohexanaminium iodide]			exaggerated the accumulation	significantly suppressed	no change	dose-dependent decrease	quantitatively inhibited
CCCCCCCCc1ccc([C@H]2CC[C@H]([N+](C)(C)CCC)CC2)cc1.[I-] [trans-12b, (1r,4r)-N,N-Dimethyl-4-(4-octylphenyl)-N-propylcyclohexanaminium iodide]			exaggerated the accumulation	significantly suppressed	no change	complete disappearance of p-Akt band	quantitatively inhibited
CCCCCCCCc1ccc(C2CCC(O)(C[N+](=O)[O-])CC2)cc1 (centres unmarked) [Compound 7, 1-(Nitromethyl)-4-(4-octylphenyl)cyclohexanol]	inactive against SphK1	did not cross the 50% threshold					
CCCCCCCCc1ccc([C@H]2CC[C@H](O)CC2)cc1 [Compound 9, (1r,4r)-4-(4-Octylphenyl)cyclohexanol]	inactive against SphK1	did not cross the 50% threshold					
CCCCCCCCc1ccc(C2CCC(=CC(=O)OC)CC2)cc1 (centres unmarked) [Compound 5, Methyl 2-(4-(4-octylphenyl)cyclohexylidene)acetate]	inactive against SphK1	did not cross the 50% threshold					
CCCCCCCCc1ccc(C2CCC(=NO)CC2)cc1 (centres unmarked) [Compound 8, 4-(4-Octylphenyl)cyclohexanone oxime]	inactive against SphK1	did not cross the 50% threshold					
